Screens from PubChem.
Shown are actives, neighbours in structure and some others; about 1.4% of the full set was active somewhere.
Efflux pump mplx – blocks antifungal efflux pumps in multiplex yeast assay; S. cerevisiae Candida pump triplex, Nile Red efflux; inhibition, % at 10 µM; hit rate 0.44% among 330,000; AID 485275;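 active means plate passing quality check with inhibition over a set limit, or well fluorescence over plate mean plus 4 SD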;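 further: Nile Red retained in pooled yeast measured as flow cytometry median fluorescence; 0% = buffer negative control and 100% = Enniatin B positive control; higher means more Nile Red kept so more efflux inhibition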
IDE act – IDE (human) activation, cell-based; hit rate 0.073% among 340,000; P14735; HEK cells, FAbeta-B cleavage, fluorescence polarization; 0% vehicle, 100% cell-free pure enzyme wells; activation, % at 5.96 µM;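 active means activation above the mean of all tested compounds plus 3 SD, set per screening campaign, cut at about 17% in these data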
IDE cell inh – inhibitors of human insulin-degrading enzyme in cells | inhibition, % at 5.59 µM | HEK cells, FAbetaB cleavage, fluorescence polarization | hit rate 0.41% among 320,000 | P14735 | AID 434962;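 active means percent inhibition above the average of all tested compounds plus 3 SD, set per screening campaign, cut at about 16% in these data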;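 further: IDE supplied by intact live HEK cells; FP after avidin binding of uncleaved biotin substrate so inhibition keeps polarization high; 0% = DMSO wells and 100% = 60 µM reference IDE inhibitor Ii1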
CR mimetic SO – caloric restriction mimetics inhibiting age-related superoxide in yeast; hit rate 0.18% among 330,000; S. cerevisiae aged cells, superoxide DHE fluorescence; active compounds read low; superoxide response (% of plate mean), % at 10 µM;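 active means superoxide response under a set limit, about three screen SD below normal, cut at about 65% in these data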;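 further: yeast aged for seven days with compound at 30 °C before DHE staining; 100% = average MFI of all compound-treated wells on the plate with controls excluded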
HDAC3 inh – inhibitors of human histone deacetylase 3. O15379. recombinant HDAC3, fluorogenic peptide/trypsin coupled, fluorescence. inhibition, % at 8.3 µM. hit rate 0.15% among 320,000. AID 2718; in the data active means inhibition above about 26%, passing the limit was not always enough
Target sequence (O15379 whole entry, looked up): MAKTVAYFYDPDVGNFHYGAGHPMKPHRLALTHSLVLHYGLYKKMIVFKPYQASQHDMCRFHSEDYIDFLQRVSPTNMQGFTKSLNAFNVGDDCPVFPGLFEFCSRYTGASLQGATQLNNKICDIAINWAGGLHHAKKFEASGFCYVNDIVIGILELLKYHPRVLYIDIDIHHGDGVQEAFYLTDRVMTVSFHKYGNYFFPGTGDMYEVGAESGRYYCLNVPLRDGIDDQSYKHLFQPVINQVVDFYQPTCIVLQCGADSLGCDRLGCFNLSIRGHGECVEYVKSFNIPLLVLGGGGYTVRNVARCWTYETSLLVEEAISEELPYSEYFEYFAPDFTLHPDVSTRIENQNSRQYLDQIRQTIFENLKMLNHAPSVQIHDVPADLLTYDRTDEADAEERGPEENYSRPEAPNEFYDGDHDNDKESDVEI
Tb MetRS inh – Trypanosoma brucei MetRS inhibition; purified T. brucei MetRS, ATP depletion, Kinase-Glo luminescence; inhibition, % at 11.9 µM; hit rate 0.4% among 360,000;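 active means inhibition above a per-plate cutoff of the control wells' mean inhibition plus 3 SD, cut at about 5.5% in these data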;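 further: 0% = DMSO wells median and 100% = median of wells with control inhibitor compound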
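Material: T. brucei methionyl-tRNA synthetase, purified; reagent: substrates ATP, L-methionine and bulk Escherichia coli tRNA; dosing: 11.9 µM single point; timing: 15 min plus 2 h at 25 °C; detection: luminescence of leftover ATP; evaluation: % inhibition; control set: DMSO-only wells as low control; replicates: singlicate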
IDE inh confirm – confirmation of human insulin-degrading enzyme inhibitors in cells | hit rate 51% among 1,200 | inhibition, % at 5.59 µM | AID 435028 | shares compounds with IDE cell inh | HEK cells, FAbetaB cleavage, fluorescence polarization;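 active means mean inhibition across triplicate wells above the cutoff set by the earlier primary insulin-degrading enzyme screen, cut at about 16% in these data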;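 further: 0% = DMSO wells and 100% = 60 µM reference IDE inhibitor Ii1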
HEK293 tox – kills HEK cells in IDE inhibitor counter-screen; shares compounds with IDE cell inh; HEK293 cytotoxicity, ATP luminescence; inhibition, % at 5.59 µM; hit rate 28% among 1,200; AID 449730; in the data active means inhibition above about 22%;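 further: 0% = vehicle wells and 100% = reference cytotoxic drug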
Active calls of the source: *; . = not tested or not shown.

SMILES	Efflux pump mplx	IDE act	IDE cell inh	CR mimetic SO	HDAC3 inh	Tb MetRS inh	IDE inh confirm	HEK293 tox
COC1=CC(=O)OC(c2cccc(C#N)c2)C1 (stereo unspecified)	.	.	.	.	.	-1	.	.
CCCCCCCCN1C(=O)[C@H](CC(=O)NCc2cccc(C(F)(F)F)c2)C[C@@]2(C(=O)OC)CCCCC=C12	.	.	.	.	.	0	.	.
O=C1/C(=C\c2c(NCCOCCO)nc3ccccn3c2=O)SC(=S)N1Cc1ccco1	0	-69	99*	112	0	0	80*	15
CCOC(=O)N1CCN(C(=O)C[C@@H]2C[C@@]3(C(=O)OCC)CCC=C3N(Cc3ccc(Cl)cc3Cl)C2=O)CC1	.	.	.	.	.	0	.	.
COC(=O)[C@]12CCCCC=C1N(Cc1ccc(Cl)cc1Cl)C(=O)[C@H](CC(=O)NCc1ccc(OC)c(OC)c1)C2	.	.	.	.	.	-1	.	.
COc1cc2ncnc(NCc3cccc(F)c3F)c2cc1OC	0	-9	18*	104	0	-1	1	13
CC(C)NS(=O)(=O)c1ccc(NC(=S)NC(=O)c2ccc(-c3ccccc3)cc2)cc1	0	-49	39*	92	-12	-1	25*	37*
CCC(=O)NC(c1cccs1)c1cc(Cl)c2ccccc2c1O (stereo unspecified)	0	1	17*	95	-11	0	8	10
O=C(Nc1nc(-c2ccc(S(=O)(=O)N3CCOCC3)cc2)cs1)c1ccccc1	0	-7	22*	105	2	0	3	72*
Nc1c(C(=O)c2ccccc2)sc2nsc(SCCN3CCOCC3)c12	0	.	29*	104	14	0	61*	58*
COc1c(/C=N/NC(=O)[C@H]2C[C@@H]2c2ccccc2)c(CCN(C)C(C)=O)cc2c1OCO2	0	-1	-1	108	6	0	.	.
Cc1ccc2nc(/C(C#N)=C\c3cc(C)n(-c4cccc([N+](=O)[O-])c4)c3C)[nH]c2c1	0	-9	4	96	-7	0	.	.
C=CC[C@@H](CC(=O)N[C@H](CO)Cc1ccccc1)C(=O)N[C@H](COC(=O)[C@H](CC=C)CC(=O)OC(C)(C)C)Cc1c[nH]c2ccccc12	.	6	.	.	.	0	.	.
COc1ccc(C(=O)NCCOC(C)C)cc1OC1CCN(C(C)=O)CC1	0	-4	-1	97	3	-1	.	.
O=C(Nc1cc(F)ccc1F)N1CCN(c2ccnc3cc(Cl)ccc23)CC1	0	-39	22*	80	3	0	9	-3
COc1ccc(/C=C2/SC(c3ccc(C)cc3)=NC2=O)cc1OC	0	-16	-5	98	-3	1	.	.
O=C1c2cccnc2-c2ncccc21	0	3	7	124	1	0	.	.
C=CCN(C(=O)COC(=O)c1cc[n+]([O-])cc1)c1nc(-c2ccccc2)cs1	0	-26	35*	92	3	0	34*	3
O=c1c2ccccc2sn1-c1ccc(S(=O)(=O)N2CCCC2)cc1	0	-50	38*	91	-1	0	12	22
CC(=O)Nc1ccc(NC2=Nc3ccccc3N3C2=Nc2c(c(C)nn2-c2ccccc2)C3c2ccccc2)cc1 (stereo unspecified)	0	5	5	99	4	-1	.	.
O=C(C1=NN(c2ccccc2)C2C(=O)N(c3cccc(Cl)c3)C(=O)C12)c1ccccc1 (stereo unspecified)	0	-23	31*	85	2	0	28*	11
COc1ccc(N=C2NC(=O)/C(=C/c3ccc(O)c(OC)c3)S2)cc1	1	-24	25*	108	0	0	32*	12
COc1ccc(O)c(C(=O)c2coc(=N)c(C(=O)Nc3ccc(SC(F)F)cc3)c2)c1	0	-22	20*	104	6	1	38*	24*
Cc1ccc(S(=O)(=O)N2CCOCC2)cc1C(=O)Nc1ccncc1	0	2	-5	106	10	0	.	.
CCc1cccc2cc3c(N)c(C(=O)Nc4ccc(S(=O)(=O)N5CCCC5)cc4)sc3nc12	0	-11	25*	112	4	0	18*	31*
SMILES	Efflux pump mplx	IDE act	IDE cell inh	CR mimetic SO	HDAC3 inh	Tb MetRS inh	IDE inh confirm	HEK293 tox
O=C(O)C1c2ccccc2C(=O)N(Cc2ccc(F)cc2)C1c1ccncc1 (stereo unspecified)	0	.	16*	101	-1	-1	6	4
Cc1cccc2sc(N(CCCN(C)C)C(=O)COc3ccc(Cl)cc3)nc12	0	16	6	82	4	0	.	.
O=C(Oc1c(CN2CCOCC2)cc(Cl)c2cccnc12)c1ccccc1Br	0	4	-7	100	.	0	.	.
O=C(Oc1ccc(C(=S)N2CCCCC2)cc1)c1ccccc1F	0	5	-2	93	-6	0	.	.
CCOc1ccc(-c2cc(C(=O)OC)nc3c2c(=O)n(C)c(=O)n3C)cc1	0	3	-2	91	-18	-1	.	.
Cc1ccc(S(=O)(=O)NNC(=O)c2snnc2C)cc1	0	4	4	105	-1	0	.	.
CN(C)c1ccc(/C=C/c2nc3ccccc3c(=O)n2-c2ccc(C(=O)O)cc2)cc1	0	-115	131*	100	12	0	134*	9
O=C(Nc1ccccc1)C1=C[C@@H](c2ccc(Br)cc2)C[C@@H](OCCCCO)O1	0	3	6	126	8	0	.	.
N#C/C(=C\c1ccc(O)c(O)c1)C(=O)NCCCc1ccccc1	0	-37	29*	106	1	2	38*	14
CC(=O)Nc1ccc(/C=N/OCC(=O)Nc2ccc(C)cc2)cc1	0	1	9	108	-6	0	.	.
CC(CCc1ccccc1)NC(=O)c1ccc(NC(=O)c2ccccc2)cc1 (stereo unspecified)	0	7	-2	97	7	0	.	.
COc1ccc(/C(O)=C2/C(=O)C(=O)N(c3ccccn3)C2c2cccc(Cl)c2)cc1 (stereo unspecified)	0	0	2	139	-1	-1	.	.
COc1cc(/C=C2\SC(=N)N(c3ccc4c(c3)OCO4)C2=O)cc(OC)c1O	0	-58	81*	114	-1	0	72*	11
COc1ccccc1CN1C[C@@H]2C[C@@H](c3ccc(C)cc3)N3CCC[C@@]23C1=O	0	-2	1	103	0	0	.	.
Cc1ccc(NC(=O)Nc2ccnc(-c3cccnc3)n2)cc1	0	-9	18*	103	-4	0	4	44*
COc1ccc(NC(=O)C2CCCNC2)cc1OCC(C)C (stereo unspecified)	0	2	5	100	-2	0	.	.
Cc1ccc(N(CC(=O)N/N=C/c2cccc(Br)c2)S(C)(=O)=O)cc1	0	-16	27*	96	4	0	17*	6
